To fix the notation:
B1: tRNA (parent)
chain: GUUCCGUUGGCGUAAUGGUAACGCGUCUCCCUCCUAAGGAGAAGACUGCGGGUUCGAGUCCCGUACGGAACG

This sample holds only a part of the variants without activity.

The variants in this data set derive from B1. The data set is described as follows: yeast fitness relative to wild type (ratio to wild type); higher = fitter; tRNA-Arg(CCU), competitive growth, 37 C, YPD. The procedure, abridged: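 Amplicons of the tRNA-Arg(CCU) gene were sequenced, 100-nucleotide paired-end, from the start population and from each end population of a pooled yeast competition. The competition, in six parallel replicates, lasted 24 hours in YPD at 37°C. Fitness relative to wild type was calculated from changes in genotype frequencies. Genotypes had to have ≥ 100 starting reads, and estimates < 0.5 were set to 0.5.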
In the case of GUUCCAUUGGCGUAAUGGUAACGCGUCUCCCUCCUAAGGAGAAGACUGCGGGUUCGAGUCACGUACAGAACG, the yeast fitness amounted to 0.547.
GUUCCAUUGGCGUAAUGGUAACGCGUCUCCCUCCUAAGGAGAAGACUGCGGGUUCGAGUCCCGUAUAGAACG: the yeast fitness amounted to 0.661.
To GUUCCAUUGGCGUAAUGGUAACGCGUCUCCCUCGUAGGGAGAAGACUGCGGGUUCGAGUCCCGUACUGAACG belongs at most 0.5.
In the case of GUUCCAUUGACGUAAUGGUAACGCGUCUCCCUCCUAAGGAGAGGACGGCGGGUUCGAGUCCCGUACGGAACG, the yeast fitness came to 0.761.
To GUUCCAUUGGCGUAAUGGUAACGCGUCUCCGUCCUAAGGAGAAGACUGCGGGUUCGAGUCCCGUACGGACCG belongs 0.553.
Regarding GUUCCAUUGGCGUAAUGGUAACGCGUCUCCCUCAUAAGGAGAAGAUUGCGGGUUCGAGUCCCGUCCGGAACG, the yeast fitness is at most 0.5.
Turning to GUUCCAUUAGCGUAAUGGUAACGGGUCUCCCUCCAAAGGAGAAGACUCCGGGUUCGAGUCCCGUACGGAACG, the yeast fitness is at most 0.5.
As for GUUCCAUUGGCGUAAUGGUAACGCGUCUCUCUCCUAGGGAGAAGACUGCGGGUUCGAGUCCCGUACGGAACG, the yeast fitness was at most 0.5.
To GUUCCAUUCGCGUAAUGGUAACGCGUCUCCCCCCUGAGGAGAAGACUGCGGGUUCGAGUCCCGUACGGAACG belongs at most 0.5; to GUUCCAUUGGCGUAAUGGUAACGCGUCUCCCUCGUAAGGAGAAGACUGCGGGUUCGAGACCCGUACGGAACG, 0.547; to GUUCCAUUGGCGUAAUGGUAACGCGUCUCCUUCCUAAGGAGAAGACUGCGGGUUCGAGUCCCAUACGGAACG, 0.582.
To GUUCCAUUGGCGUAAUGGUAACGCGUCUCCCUACUAAGGAGAAGACUGCGGGUUCGAAUCCCCUACGGAACG belongs at most 0.5; to GUUCCAUUGGCGUAAUGGUAACGCGUCUCCCUCAUAAGGAGAAGACGGGGGGUUCGAGUGCCGUACGGAACG, at most 0.5.
The same measure for GUUCCAUUGGCGUAAUGGUAACGCGUCUCCCUCUUAAGCAGAAGACUGCGGGUUCGAGUCCCGUACGGAACG: at most 0.5; for GUUCCAUUCGCGUAAUGGUAACGCGUCUCCCUCCUAAGGAGAACACUGCGGGUUCGAGUCCCGUACGGAACG: 0.605.
For GUUCCAUUGGCGUAAUGGUAACGCGUCUCGCUCCUAAGGAGAAGACUGCGGGUUCGAGUCCCGUACCGAACG, the yeast fitness is at most 0.5.
To GUUCCAUUCGGGUAAUGGUAACGCGUCUCCCUCUUAAGGAGAAGACUGCGGGUUCGUGUCCCGUACGGAACG belongs at most 0.5.
To GUUCCAUUGGCGUAAUGGUAACGCGUCUCCCUCCUAAGGAGAAGAAUGCGGGUUCGAGUCCCGUACGGAACG belongs 0.97; to GUUCCAUUGGCGUAAUGGUAACGCGUCUCCCUUCUAAGGAGAAGACUGCGGGUUCCAGUUCCGUACGGAACG, at most 0.5; to GUUCCAUUGGCGUAAUGGUAACGCGUCUCCGUCUUAAGGAGAAGAUUGCGGGUUCAAGUCCCGUACGGAACG, at most 0.5.
To GUUCCAUUGGCGUAAUGGUAACGCGUCUCAGUCCUAAGCAGAAGACUGCGGGUUCGAGUCCCGUACGGAACG belongs 0.534; to GUUCCAUUGGCGUAAUGGUAACGCGUCUCCCUCCUAAGGAGAAGACUGCGGGUUCGAGUCCCGUAUGGAACG, 1.03.
Take GUUCCAUUGGCGUAAUGGUAACGCGUCUCCCUGGUAAGGAGAAGACUGCGGGUUCGAGUCCCGUACGGUACG: the yeast fitness is at most 0.5.
The same measure for GUUCCAUUGGCGUAAUGGUAACGCGUCUCCCUCCUAAGGAGAAGACUGCGGGUUCGAGUACCGUACCGAACG: 0.536; for GUUCCAUUGGCGUAAUGGUAACGCGUCUCGCUCCUAAGGAGAAGACUGCGGGUUCGAGUCCCGUACGGAACG: 0.711; for GUUCCAUUGGCGUAAUGGUAACGCGUCUCCCUCCUAAGGAGAAGACUGUGGGUUCGAGUCCCGUACGGAACG: 0.959.
With GUUCCAUUGCCGUAAUGGUGAUGCGUCUCCCUCCUAACGAGAAGACUGCGGGUUCGAGUCGCGUACGGAACG, the yeast fitness is at most 0.5.
To GUUCCAUUGGCGUAAUGGUAACGCGUCUCCCUUCUAAGGAGAAGACUGCGGGUUCGAGUCCCGUACGGAACG belongs 0.649; to GUUCCAUUCGCGUGAUGGUAACGCGUCUCCCUCCUAAGGAGAAGACUGCGGGUUCGAGUCCCGUACGGAACG, at most 0.5.
To GUUCCAUUGGCGUAAUGGUAACGCGUCUCCGUCCUAAGGAGAAGACUGCGGGUUCGAGUCUCGUACGGAACG belongs at most 0.5; to GUUCCAUUGGCGUAAUGGUAACGCGUCUCCAUCCUACGGAGAAGACUGCGGGUUCGAGUCCCGUACGGAACG, at most 0.5; to GUUCCAUUGGCGUAAUGGUAACGCGUCUCACUCCUAAGGAGAAGUCUGCGGGUUCGAGUCCCGUACGGAACG, 0.667.
To GUUCCAUUGGCGUAAUGGUAACGCGUCUCCCUGGUAAGGAGAAGACUGCGGGUUCGAGUACCGUACGGUACG belongs at most 0.5; to GUUCCAUUGGCGUAAUGGUAACGCGUCUCCCUCCUAAGGAGAAGACUGUGGGUUCGAAUCCCGUACGGAACG, 0.654.
For GUUCCAUUCGCGUAAUGGUAACGCGUCUCCCUCCUAAGGAGAAGAGUGCGGGUUCGAGUCCCGUACGGAACG, the yeast fitness is 0.561.
The same measure for GUUCCAUUGGCGUAAUGGUAACGCGUCUCCCUCAUAAGGUGAAGACUGCGGGUUCGAGUCCCGUACGGAACG: 0.556; for GUUCCAUUGACGUAAUGGUAACGCGUCUCCCUCCUAAGCAGAAGACUGCGGGUUCGAGUCCCGUACGGACCG: at most 0.5.
The same measure for GUUCCAUUGCCGUAAUGGUGAUGCGUCUCCCUCCUAACGAGAAGACUGCGGGCUCGAGUCGCGUACGGAACG: at most 0.5.
To GUUCCAUUGGCGUAAUGGUAACGCGUCUCCGUCCUAAGGAGAAGACUGCGGGUUCGAGUCCCGUGCGGAACG belongs 0.547; to GUUCCAUUGGCGUAAUGGUAACGCGUCUCCAUCCUAAGGAGAAGACUGCGCGUUGGUGUCCCGUAUGGAACG, at most 0.5.
Turning to GUUCCAUUAGCGUAAUGGUAACGCGUCUCCCUCCUAAGGAGAAGACUGCGGGUUCGAGUCCCGUACGGAACG, the yeast fitness stood at 0.969.
The same measure for GUUCCAUUUGCGUAAUGGUAACGCGUCUCCCUCCUAAGGAGAAGACUGCGGGUUCGAGUCCCGUACGGAACG: 0.774; for GUUCCAUUGGCGUAAUGGUAACGCGUCUCCCUGCUAAGGAGAAGACAGCGGGUUCGAGUCCCGGACGGAACG: 0.558; for GUUCCAUUGGCGUAAUGGUAACGCGUCUCCGUCGUAAGGAGAUGACUGCGGGUUCGAGUCCCGUACGCGACG: at most 0.5.
To GUUCCAUUGGCGUAAUGGUAACGCGUCUCCCUGGUAAGGAGAAGACUGCGGGUUCGAGUCACGUACUGAACG belongs at most 0.5; to GUUCCAUUAGCGUAAUGGUAACGCGUCUUCCUCCUAAGGAGAAGAUUGCGGGUUCGAGUCCCGUACCGAACG, at most 0.5; to GUUCCAUUGGCGUAAUGGUAACGCGUCUCCCUCUUAAGGGGAAGACUGCGGGUUCGAGUCCCGUACGAAACG, at most 0.5.
On to GUUCCAUUGGCGUAAUGGUAACGCGUCUCCCUCGUAAGGAGAAGACUGCGGGUUCGAGUCCUGUACGCAACG, for which the yeast fitness was at most 0.5.
The same measure for GUUCCAUUGGCGUAAUGGUAACGCGUCUCCGUCCUAAGGAGAAGACUGCAGGUUCGAGUCCCGUACGGAACG: 0.61.
As for GUUCCAUUGGCGUAAUGGUAACGCGUCUCCUUCCUAAGGAGAAGACUGCGAGUUCGAGUCCCGUACGGAACG, the yeast fitness was found to be 0.599.
To GUUCCAUUCGCGUAAUGGUAACGCGUCUCCUUCCUAAGGAGAAGACUGCGGGUUCGAGUCCUGUACGCAACG belongs at most 0.5.
To GUUCCAUUCGCGUAAUGGUAACGCGUCUCCUUCCUAAGGAGAAGACUGCGGGUUCGAGUCCCGUACGGAACG belongs at most 0.5; to GUUCCAUUCGCGUAAUGGUAACGCGUCUCCCUCCUAAGGAGAAGACUGCGGGUUCGAGUCCCGUACGCAACG, at most 0.5.
As for GUUCCAUUGGCGUAAUGGUAACGCGUCUCCCUACUACGGAGAAGACUGCGGGUUCGAGUCCCGUACGGAACG, the yeast fitness was at most 0.5.
The same measure for GUUCCAUUGGCGUAAUGGUAACGCGUCUCCCUACAAAGGAGAAGACUGCGGGUUCGAGUCCCGUACGCAACG: at most 0.5; for GUUCCAUUCGCGUAAUGGUAACGCGUCUCCCUCCUAAGGAGUUGACUGCGGGUUCGAGUCCCGUGCGAACCG: 0.663; for GUUCCAUUGGCGUAAUGGUAACGCGUCUCCCUUCUAAGGAGAAGACUGCAGCUUCGAGUCCCGUCCGGAACG: at most 0.5.
As to GUUCCAUUGGCGUAAUGGUAACGCGUCUCCCUGCUAAGGAGAAGACUACGGGUCCGAGUCCCGUAGGGACCG, the yeast fitness was at most 0.5.
The same measure for GUUCCAUUCGCGUAAUGGUACCGCGUCUCUCUCCUAAGGAGAAGUCUGCGGGUUAGAGUCCCGUACGGAACG: 0.517; for GUUCCAUUGGCGUAAUGGUAACGCGUCUCCCUCCUAAGGAGAAGACUGCGGGUUUGAAUCCCGUACAGAACG: at most 0.5.
To GUUCCAUUCGGGUAAUGGUAAAGCGUCUCUGUCCUAAGGAGAAGACUGCGGGUUCGAGUCCCGUACUGAACG belongs at most 0.5; to GUUCCAUUGCCGUAAUGGUAACGCGUCUCACUCCUAAGGAGAAGACUGCGGGUUCGAGUCCCGUACGGUACG, 0.786; to GUUCCAUUGGCGUAAUGGUAACGCGUCUCCCUCCUAAGGAGAAGACUGCGGGUUCGAGUCCGGUACGGAACG, 0.827.
To GUUCCAUUGGCGUAAUGGUAACGCGUCUCUCUCCUAAGGAGAAGACUGCGCGUUCGAGUCCCGUACGGAACG belongs at most 0.5.
For GUUCCAUUGGCGUAAUGGUAACGCGUCUCCCUCCUAAGGAGAAGACUGCGGGUUCGAGUCUCCUACGGAACG, the yeast fitness is at most 0.5.
Turning to GUUCCAUUGGCGUAAUGGUAACGCGUCUCCCUCCUAAGGAGAAGACUGUGGGUUCGAAUCCCGUACGGCACG, the yeast fitness stood at 0.605.
The same measure for GUUCCAUUGGCGUAAUGGUAACGCGUCUCCUUCCUAAGGAGAUGACUGCGGGUUCGAGUCCCGUACGGAACG: 0.529; for GUUCCAUUGGCGUAAUGGUAACGCGUCUCUCUCCUAAGGAGAAGACUGCGGGUACGAGUCCCGUACGGAACG: at most 0.5; for GUUCCAUUGGCGUAAUGGUAACGCGUCUCACUCCUAAGAAGAAGACAGCGGGUUCGAGUCCCCUACGGAACG: at most 0.5.
For the variant GUUCCAUUGGCGUAAUGGUAACGCGUCUCCCUCGUAUGGAGAAGACUGGGGGUUCGAGUCCCGUACGGAACG, the yeast fitness was 0.532.
To GUUCCAUUCGCGUAAUGGUAACGCGUAUCCAUCCUAAGGAGAAGACUGCGGGUUCGAGUCCCGUACGGAACG belongs at most 0.5; to GUUCCAUUGCCGUAAUGGUAACGCGUCUCCCUCCUAAGGAGAAGACUGCGGGUUCGAGUCCCGUACGGAACG, 0.725.
To GUUCCAUUGGCGUAAUGGUAACGCGUCUCCCUCGUAAGGAGAAGACUGCGGGUUCGAGUCCCGUACGAAACG belongs 0.556.
To GUUCCAUUGGCGUAAUGGUAACGCGUCUCCCUCCUAAGGAGAAGAGUGCGGGUUCGAGUCCCGAACGGAACG belongs 0.667; to GUUCCAUUGACGUAAUGGUAACGCGUCUCUCUCCUAAGGAGAAGACUGCGGGUUCGAGUGCCGUACGGAACG, at most 0.5.

Source of the values: the RNAGym collection of RNA variant scans (doi:10.1126/science.aae0568).
